molecular target: T1, Polyunsaturated fatty acid lipoxygenase ALOX15 (Homo sapiens) (UniProt P16050); experiment: Inhibition of recombinant human 15-LOX-1 expressed in Escherichia coli BL21(DE3) assessed as residual activity at 50 uM using linoleic acid as substrate preincubated for 10 mins followed by substrate addition
T1 sequence (whole entry): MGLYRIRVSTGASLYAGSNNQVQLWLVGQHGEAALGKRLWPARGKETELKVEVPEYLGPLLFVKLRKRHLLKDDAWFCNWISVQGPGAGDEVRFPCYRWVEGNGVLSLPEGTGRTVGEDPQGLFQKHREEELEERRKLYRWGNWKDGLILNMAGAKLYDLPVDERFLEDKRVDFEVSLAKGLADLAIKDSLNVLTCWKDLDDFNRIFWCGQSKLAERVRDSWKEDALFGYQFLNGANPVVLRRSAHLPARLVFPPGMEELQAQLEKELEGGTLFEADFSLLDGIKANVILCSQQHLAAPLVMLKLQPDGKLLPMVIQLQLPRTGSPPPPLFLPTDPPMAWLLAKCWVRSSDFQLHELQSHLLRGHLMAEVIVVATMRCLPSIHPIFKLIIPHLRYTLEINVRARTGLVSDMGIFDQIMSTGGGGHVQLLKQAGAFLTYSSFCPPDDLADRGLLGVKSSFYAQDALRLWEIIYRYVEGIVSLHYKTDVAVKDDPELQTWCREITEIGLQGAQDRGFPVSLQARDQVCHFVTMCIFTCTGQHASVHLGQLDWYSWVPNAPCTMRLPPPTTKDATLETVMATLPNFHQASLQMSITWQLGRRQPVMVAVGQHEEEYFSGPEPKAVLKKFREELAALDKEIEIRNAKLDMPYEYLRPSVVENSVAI
How it was run: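 h-15-LOX-1 (1:100 enzyme stock, 1:400 final) preincubated 10 min at room temperature with inhibitor in 25 mM HEPES pH 7.4, then linoleic acid added to 25 µM final (inhibitor 50 µM final). 13(S)-HpODE formation read as A234 over time, rate taken from linear part within first 16 min; no-inhibitor = 100%, no-enzyme = 0%. Triplicate.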

| Activity | SMILES |
| --- | --- |
| 73.5% | Nc1[nH]c(C(=O)c2ccccc2)c(-c2ccc(Br)cc2)c1C(=O)NCCc1c[nH]c2ccccc12 |
| 104% | Nc1[nH]c2ccccc2c1C(=O)NCCc1ccc(Cl)cc1Cl |
| 99.9% | Nc1[nH]c(C(=O)c2ccccc2)c(-c2cccnc2)c1C(=O)NCCc1ccc(Cl)cc1Cl |
| 96.4% | Cc1ccc([C@@H](C)NC(=O)c2c(N)[nH]c(C(=O)c3ccccc3)c2-c2ccccc2C(F)(F)F)cc1 |
| 84.9% | Nc1[nH]c(C(=O)c2ccccc2)c(-c2cccnc2)c1C(=O)c1ccccc1 |
| 103% | COCCNC(=O)c1c(N)[nH]c(C(=O)c2ccc(Br)cc2)c1-c1ccc(Br)cc1 |
| 97.2% | COc1ccc(C(=O)c2[nH]c(N)c(C(=O)NCCc3c[nH]c4ccccc34)c2-c2ccccc2C(F)(F)F)cc1 |
| 115% | COc1ccc2cccc(-c3c(C(=O)c4ccc(Br)cc4)[nH]c(N)c3C(=O)NCc3ccc(-c4ccccc4)cc3)c2c1 |
| 91% | Nc1[nH]c(C(=O)c2ccccc2)c(-c2ccncc2)c1C(=O)NC1CC1 |
| 96.2% | Nc1[nH]c(C(=O)c2ccc(Cl)cc2)c(-c2ccc(Br)cc2)c1C(=O)c1c[nH]c2ccc(F)cc12 |
| 91.5% | Nc1[nH]c(C(=O)c2ccccc2)c(-c2ccccc2C(F)(F)F)c1C(=O)NCCc1cccs1 |
| 79.1% | NC(=O)c1c(N)[nH]c(C(=O)c2ccccc2)c1-c1ccc2ccccc2c1 |
| 55.3% | Nc1[nH]c(C(=O)c2ccccc2)c(-c2ccccn2)c1C(=O)c1c[nH]c2ccc(Br)cc12 |
| 104% | Nc1[nH]c(C(=O)c2ccccc2)c(-c2ccc(Br)cc2)c1C(=O)NCCCN1CCOCC1 |
| 66.4% | COc1ccc(CCNC(=O)c2c(N)[nH]c(C(=O)c3ccccc3)c2-c2ccc(N(C)C)cc2)cc1 |
| 69.2% | NC(=O)c1c(N)[nH]c(C(=O)c2ccccc2)c1-c1cccc2ccccc12 |
| 98.8% | COc1cc(-c2c(C(=O)c3ccccc3)[nH]c(N)c2C(N)=O)ccc1O |
| 99.1% | NC(=O)c1c(N)[nH]c(C(=O)c2ccccc2)c1-c1cccnc1 |
| 74.7% | Nc1[nH]c(C(=O)c2ccccc2)c(-c2ccc(C(F)(F)F)cc2)c1C(=O)NCc1ccc(Cl)cc1Cl |
| 125% | Nc1[nH]c2cc(C(F)(F)F)ccc2c1C(=O)NC1CCCCC1 |
| 76.5% | Nc1[nH]c(C(=O)c2ccccc2)c(-c2ccc(Cl)cc2Cl)c1C(=O)NCCC1=CCCCC1 |
| 95.7% | COc1ccc(C(=O)c2[nH]c(N)c(C(=O)c3ccccc3)c2-c2ccc(OC)c(OC)c2)cc1 |

| Activity | SMILES |
| --- | --- |
| 94.9% | Cc1ccccc1-c1c(C(=O)c2ccccc2)[nH]c(N)c1C(=O)c1ccc(Cl)cc1 |
| 94.3% | Nc1[nH]c(C(=O)c2ccccc2)c(-c2ccc(Br)cc2)c1C(=O)NC1CC1 |
| 92.2% | Cc1ccc(S(=O)(=O)n2c(-c3ccccc3)cc(C(=O)NC3CC3)c2N)cc1 |
| 90.8% | CCCCCCNC(=O)c1c(N)[nH]c(C(=O)c2ccccc2)c1-c1ccc(O)cc1 |
| 50.9% | Nc1[nH]c(C(=O)c2ccccc2)c(-c2ccc(Cl)cc2)c1C(=O)c1c[nH]c2ccc(Br)cc12 |
| 91.7% | COc1ccccc1CCNC(=O)c1c(N)[nH]c(C(=O)c2ccccc2)c1-c1ccc(Cl)cc1Cl |
| 46.7% | Nc1[nH]c(C(=O)c2ccc(Br)cc2)c(-c2cccc3ccccc23)c1C(=O)NCCc1c[nH]c2ccccc12 |
| 71.3% | CC(NC(=O)c1c(N)[nH]c(C(=O)c2ccccc2)c1-c1ccccc1Br)c1cccc2ccccc12 (centres undefined) |
| 110% | COc1cc(-c2c(C(=O)c3ccccc3)[nH]c(N)c2C(N)=O)ccc1F |
| 62.2% | Nc1[nH]c(C(=O)c2ccccc2)c(-c2cccc3ccccc23)c1C(=O)NCc1ccc(F)c(F)c1 |
| 97.3% | Nc1[nH]c(C(=O)c2ccccc2)c(-c2ccc(Cl)cc2)c1C(=O)NCc1ccccc1 |
| 94.1% | Nc1[nH]c(C(=O)c2ccccc2)c(-c2ccccc2C(F)(F)F)c1C(=O)c1c[nH]c2ccccc12 |
| 45.5% | Nc1[nH]c(C(=O)c2ccccc2)c(-c2ccccc2C(F)(F)F)c1C(=O)NCCc1c[nH]c2ccccc12 |
| 122% | CC(NC(=O)c1c(N)[nH]c(C(=O)c2ccc(Cl)cc2)c1-c1ccc(Br)cc1)c1cccc2ccccc12 (centres undefined) |
| 120% | COc1ccc(CNC(=O)c2c(N)[nH]c(C(=O)c3ccccc3)c2-c2ccc3ccccc3c2)cc1OC |
| 64.5% | COc1ccccc1CCNC(=O)c1c(N)[nH]c(C(=O)c2ccccc2)c1-c1ccc(Br)cc1 |
| 74.8% | COC(=O)c1c(N)[nH]c(C(=O)c2ccccc2)c1-c1ccccc1Br |
| 91.9% | CC(C)(C)C(=O)c1c(N)[nH]c(C(=O)c2ccccc2)c1-c1c(F)cccc1F |
| 41.9% | COc1ccc(C(=O)c2[nH]c(N)c(C(=O)NCCc3c[nH]c4ccccc34)c2-c2ccc(Cl)c(Cl)c2)cc1 |
| 65.6% | Nc1[nH]c(C(=O)c2ccccc2)c(-c2cccc3ccccc23)c1C(=O)NC1CCCCC1 |
| 92.5% | Nc1[nH]c(C(=O)c2ccccc2)c(-c2cccc3ccccc23)c1C(=O)NCc1ccccc1 |
| 107% | Nc1[nH]c(C(=O)c2ccccc2)c(-c2cccc3ccccc23)c1C(=O)c1ccc(Br)cc1 |

| Activity | SMILES |
| --- | --- |
| 80.6% | Nc1[nH]c(C(=O)c2ccccc2)c(-c2ccc3ccccc3c2)c1C(=O)NCCc1ccc(Cl)cc1 |
| 103% | CN(C)c1ccc(-c2c(C(=O)c3ccccc3)[nH]c(N)c2C(N)=O)cc1 |
| 94.4% | Cc1ccc(-c2c(C(=O)c3ccccc3)[nH]c(N)c2C(=O)NCc2ccc(Cl)cc2)cc1 |
| 86.1% | Nc1[nH]c(C(=O)c2ccc(Br)cc2)c(-c2ccncc2)c1C(=O)NCCc1c[nH]c2ccccc12 |
| 59.6% | Nc1[nH]c(C(=O)c2ccccc2)c(-c2ccc(F)cc2)c1C(=O)NCCc1c[nH]c2ccccc12 |
| 71.3% | COc1ccc(C(=O)c2[nH]c(N)c(C(=O)NCCc3c[nH]c4ccccc34)c2-c2c(F)cccc2Cl)cc1 |
| 122% | Nc1[nH]c(C(=O)c2ccccc2)c(-c2ccc3ccccc3c2)c1C(=O)NCc1ccc(-c2ccccc2)cc1 |
| 94% | COC(=O)c1c(N)[nH]c(C(=O)c2ccccc2)c1-c1ccc(Br)cc1 |
| 109% | Nc1[nH]c(C(=O)c2ccc(Br)cc2)c(-c2ccncc2)c1C(=O)c1ccccc1 |
| 114% | Nc1[nH]c(C(=O)c2ccccc2)c(-c2cccc(C(F)(F)F)c2)c1C(=O)c1c[nH]c2ccccc12 |
| 62.3% | N#Cc1c(N)[nH]c(C(=O)c2ccccc2)c1-c1ccccc1Br |
| 36.8% | Nc1[nH]c(C(=O)c2ccccc2)c(-c2ccc(Cl)c(Cl)c2)c1C(=O)NCCc1c[nH]c2ccccc12 |
| 67.1% | COc1ccc(C(=O)c2[nH]c(N)c(C(N)=O)c2-c2ccc(O)c(OC)c2)cc1 |
| 109% | Nc1[nH]c2cc(C(F)(F)F)ccc2c1C(=O)N1CCN(CCc2ccccc2)CC1 |
| 100% | Nc1[nH]c(C(=O)c2ccccc2)c(-c2ccc(Cl)cc2)c1C(=O)c1ccc(Cl)cc1 |
| 91.3% | Nc1[nH]c(C(=O)c2ccccc2)c(-c2ccccc2Br)c1C(=O)NCc1ccc(-c2ccccc2)cc1 |
| 98.5% | Cc1cc(C)cc(-c2c(C(=O)c3ccc(Br)cc3)[nH]c(N)c2C(=O)NCc2ccc(Cl)cc2)c1 |
| 116% | Nc1[nH]c(C(=O)c2ccccc2)c(-c2ccc(F)cc2)c1C(=O)c1c[nH]c2ccccc12 |
| 123% | Nc1[nH]c(C(=O)c2ccccc2)c(-c2ccc(Cl)cc2)c1C(=O)N1CCCC1 |
| 59.8% | Nc1[nH]c(C(=O)c2ccccc2)c(-c2ccccc2Br)c1C(=O)c1cccs1 |

Source: ChEMBL document CHEMBL4130408, “Photoactivation provides a mechanistic explanation for pan-assay interference behaviour of 2-aminopyrroles in lipoxygenase inhibition” (Eur J Med Chem, 2017)
